Key:
Splenocyte [1] = experiment: Induction of IFN in C3H/HeJ mouse splenocytes at 3 nM; format: functional
How it was run: (§1)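 Mouse splenocytes are suspended at 2 × 10⁶ cells/mL in MEM with 5% fetal calf serum, penicillin and streptomycin. They are mixed 1:1 with compound (DMSO stock diluted 500-fold in medium) and cultured 18 h at 37 °C in 5% CO₂. Supernatants are filter-sterilized and stored at -80 °C. IFN (IU/mL) is measured by L929/vesicular stomatitis virus bioassay.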

Splenocyte [2] = experiment: Induction of IFN in C3H/HeJ mouse splenocytes at 100 nM; format: functional; how it was run: as §1
[3] = Cmax in ferret at 3 mg/kg, po; format: ADME, organism-based, Mustela putorius furo; set-up: dose 3 mg/kg, route oral; conditions: in vivo
How it was run: (§2)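 Male ferrets, 4 months old, dosed orally with compound suspended in 0.5% sodium carboxymethyl cellulose. Blood (0.5 mL) drawn from jugular vein; serum separated at 1630g, 10 min, 4 °C, stored at -20 °C. Compound concentration measured by HPLC; maximum concentration reported in ng/mL.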

Mustela putorius furo [4] = experiment: Emetic activities in ferret at 0.3 mg/kg, po; format: organism-based; set-up: dose 0.3 mg/kg, route oral; conditions: in vivo
How it was run: (§3)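 Oral dosing of male ferrets (4 months old) with compound in 0.5% sodium carboxymethyl cellulose vehicle; doses 0.3-30 mg/kg, 5 animals per group. Animals housed singly, video-recorded continuously for 6 h. Tapes scored afterwards for presence or absence of vomiting; reported as number vomiting per group.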

Mus musculus [5] = experiment: Induction of IFN in BALB/c mice at 0.3 mg/kg, po; format: functional
[6] = Cmax in ferret at 30 mg/kg, po; format: ADME, organism-based, Mustela putorius furo; set-up: dose 30 mg/kg, route oral; conditions: in vivo; how it was run: as §2
Splenocyte [7] = experiment: Induction of IFN in C3H/HeJ mouse splenocytes at 10 nM; format: functional; how it was run: as §1
Cynomolgus monkey [8] = experiment: Induction of IFN in cynomolgus monkey at 1 mg/kg, po; format: functional, Macaca fascicularis
Splenocyte [9] = experiment: Induction of IFN in C3H/HeJ mouse splenocytes at 1 nM; format: functional; how it was run: as §1
Mus musculus [10] = experiment: Induction of IFN in BALB/c mice at 0.1 mg/kg, po; format: functional
Cynomolgus monkey [11] = experiment: Induction of IFN in cynomolgus monkey at 0.1 mg/kg, po; format: functional, Macaca fascicularis
Splenocyte [12] = experiment: Induction of IFN in C3H/HeJ mouse splenocytes at 30 nM; format: functional; how it was run: as §1
Cynomolgus monkey [13] = experiment: Induction of IFN in cynomolgus monkey at 0.3 mg/kg, po; format: functional, Macaca fascicularis
Mustela putorius furo [14] = experiment: Emetic activities in ferret at 3 mg/kg, po; format: organism-based; set-up: dose 3 mg/kg, route oral; conditions: in vivo; how it was run: as §3
Mustela putorius furo [15] = experiment: Emetic activities in ferret at 30 mg/kg, po; format: organism-based; set-up: dose 30 mg/kg, route oral; conditions: in vivo; how it was run: as §3

| Compound | Activity (Splenocyte [1]) | Activity (Splenocyte [2]) | Cmax [3] | Activity (Mustela putorius furo [4]) | Activity (Mus musculus [5]) | Cmax [6] | Activity (Splenocyte [7]) | Activity (Cynomolgus monkey [8]) | Activity (Splenocyte [9]) | Activity (Mus musculus [10]) | Activity (Cynomolgus monkey [11]) | Activity (Splenocyte [12]) | Activity (Cynomolgus monkey [13]) | Activity (Mustela putorius furo [14]) | Activity (Mustela putorius furo [15]) |
| --- | --- | --- | --- | --- | --- | --- | --- | --- | --- | --- | --- | --- | --- | --- | --- |
| CCCCNc1nc(N)c2nc(O)n(Cc3ccc(Cl)nc3)c2n1 | 5.6 IU/ml | 1.5 IU/ml | 20.1 ng/mL | Not Active | 1826 IU/ml | 275 ng/mL | 6.8 IU/ml | 3602 IU/ml | <0.5 IU/ml | 811 IU/ml | 0 IU/ml | 2.6 IU/ml | 19 IU/ml | Not Active | Not Active |
| CCCCNc1nc(N)c2nc(O)n(Cc3ccc(C)nc3)c2n1 | 4.4 IU/ml | 1.4 IU/ml | 20.8 ng/mL | Not Active | 1891 IU/ml | 1020 ng/mL | 7.8 IU/ml | 34810 IU/ml | <0.5 IU/ml | 393 IU/ml | 121 IU/ml | 3.7 IU/ml | 591 IU/ml | Not Active | Not Active |
| CCCCNc1nc(N)c2nc(O)n(Cc3ccc(OC)nc3)c2n1 | 8.2 IU/ml | 1 IU/ml | 109 ng/mL | Not Active | 1920 IU/ml | 1200 ng/mL | 13.4 IU/ml | 17422 IU/ml | <0.5 IU/ml | 375 IU/ml | 3 IU/ml | 3 IU/ml | 244 IU/ml | Not Active | Not Active |

Reference: ChEMBL document CHEMBL1139013, “Synthesis and biological evaluation of novel 9-substituted-8-hydroxyadenine derivatives as potent interferon inducers” (J Med Chem, 2006)
